We go through 15 compounds from ChEMBL document CHEMBL1153749, “Flavonoids from the heartwood of the Thai medicinal plant Dalbergia parviflora and their effects on estrogenic-responsive human breast cancer cells” (2009).

What all share (type): functional
Assay [1] deals with MCF7. Description: Estrogenic activity in luciferase transfected human MCF7 cells assessed as drug level causing stimulation of cell proliferation equivalent to 10 pM estradiol by luciferase reporter gene assay. In short, it runs like this: (§1)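 Reporter assay in MCF-7 or T47D cells transiently transfected with luciferase. Compounds tested from 0.01 to 10 µM. Luciferase induction is expressed as the compound concentration equivalent to the 10 or 100 pM estradiol response. Values come from linear regression over at least five concentrations in quadruplicate.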

The test system of assay [2] is MCF7. Kind of assay: Estrogenic activity in luciferase transfected human MCF7 cells assessed as drug level causing stimulation of cell proliferation equivalent to 100 pM estradiol by luciferase reporter gene assay. In short, it runs like this: as §1
Assay [3] relates to T47D. Kind of assay: Estrogenic activity in human T47D cells assessed as drug level causing stimulation of cell proliferation equivalent to 100 pM estradiol after 96 hrs by alamar blue assay. In short, it runs like this:
(§2)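 Cells seeded at 10^4 per well in phenol red-free RPMI with 5% DCC-treated FBS. Compounds added in DMSO (vehicle control 1% DMSO) for 96 h at 37 °C, 5% CO2, with serial estradiol dilutions run alongside. Alamar Blue for 3 h, fluorescence ex 530/em 590 nm. Estradiol-equivalent concentration fitted by linear regression from at least five concentrations in quadruplicate.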

Assay [4] concerns MCF7. Description: Estrogenic activity in human MCF7 cells assessed as drug level causing stimulation of cell proliferation equivalent to 100 pM estradiol after 96 hrs by alamar blue assay. In short, it runs like this: as §2
Assay [5] relates to T47D. Description: Estrogenic activity in human T47D cells assessed as drug level causing stimulation of cell proliferation equivalent to 10 pM estradiol after 96 hrs by alamar blue assay. In short, it runs like this: as §2
Assay [6] relates to T47D. Description: Estrogenic activity in luciferase transfected human T47D cells assessed as drug level causing stimulation of cell proliferation equivalent to 100 pM estradiol by luciferase reporter gene assay. In short, it runs like this:
as §1

Assay [7] concerns MCF7. Kind of assay: Estrogenic activity in human MCF7 cells assessed as drug level causing stimulation of cell proliferation equivalent to 10 pM estradiol after 96 hrs by alamar blue assay. In short, it runs like this: as §2
The subject of assay [8] is T47D. Kind of assay: Estrogenic activity in luciferase transfected human T47D cells assessed as drug level causing stimulation of cell proliferation equivalent to 10 pM estradiol by luciferase reporter gene assay. In short, it runs like this:
as §1

SMILES strings stand for the structures.

Consider `COc1c(C/C=C/c2ccccc2)ccc(O)c1O` [HYDROXYOBUSTYRENE], for which the Activity in assay [1] is more than 100 µM; in assay [2], more than 100 µM; in assay [3], more than 100 µM; in assay [4], more than 100 µM; in assay [5] it was 5.1 µM; in assay [6], more than 100 µM. Further, the Activity in assay [7] and in assay [8] was more than 100 µM throughout.
`COc1ccc([C@@]2(O)COc3cc(O)ccc3C2=O)c(O)c1O` [ISODARPARVINOL B]: the Activity in assay [1] is 1.2 µM; in assay [2] it was 3.4 µM; in assay [3], more than 100 µM; in assay [4], more than 100 µM; in assay [5] it was more than 100 µM; in assay [6], more than 100 µM. Also, the Activity in assay [7] and in assay [8] was more than 100 µM in each case.
On to `O=C(/C=C/c1ccc(O)cc1)c1ccc(O)cc1O` [ISOLIQUIRITIGENIN], for which the Activity in assay [1] was 0.01 µM; in assay [2], more than 100 µM; in assay [3] it was more than 100 µM; in assay [4], 4 µM; in assay [5], 1 µM; in assay [6], more than 100 µM. The values for the Activity in assay [7] and in assay [8] were 1.1 µM and more than 100 µM, respectively.
As for `COc1cc(O)c(-c2coc3cc(O)ccc3c2=O)cc1O` [KHRINONE A], the Activity in assay [1] is more than 100 µM; in assay [2] it was more than 100 µM; in assay [3], more than 100 µM; in assay [4], more than 100 µM; in assay [5] it was more than 100 µM; in assay [6] it was 8.4 µM. Besides, the Activity in assay [7] is more than 100 µM; in assay [8] it was 5.6 µM.
`COc1cc(O)c(-c2coc3cc(O)cc(O)c3c2=O)cc1O` [KHRINONE B]: the Activity in assay [1], in assay [2], in assay [3], in assay [4], in assay [5] and in assay [6] was more than 100 µM each time. Moreover, the Activity in assay [7] and in assay [8] was more than 100 µM in each case.
Regarding `COc1ccc(-c2coc3cc(O)cc(O)c3c2=O)c(OC)c1O` [KHRINONE C], the Activity in assay [1] was more than 100 µM; in assay [2], more than 100 µM; in assay [3], 8.6 µM; in assay [4], 93.3 µM; in assay [5], 0.2 µM; in assay [6] it was 2 µM. Also, the Activity in assay [7] is 4.5 µM; in assay [8], 0.2 µM.
For `COc1cc2c(cc1-c1coc3cc(O)cc(O)c3c1=O)OCO2` [KHRINONE D], the Activity is 0.01 µM in assay [1]; 0.6 µM in assay [2]; more than 100 µM in assay [3]; 4.2 µM in assay [4]; 0.01 µM in assay [5]; more than 100 µM in assay [6]. For the same compound, the Activity in assay [7] worked out at 1.8 µM; in assay [8] it was 5.3 µM.
On to `COc1ccc(-c2coc3cc(O)ccc3c2=O)c(OC)c1O` [KHRINONE E], for which the Activity was 5.9 µM in assay [1]; more than 100 µM in assay [2]; more than 100 µM in assay [3]; more than 100 µM in assay [4]; more than 100 µM in assay [5]; more than 100 µM in assay [6]. The Activity in assay [7] is 4.7 µM; in assay [8], more than 100 µM.
For the compound `O=C1C[C@@H](c2ccc(O)cc2)Oc2cc(O)ccc21` [LIQUIRTIGENIN], the Activity was 0.01 µM in assay [1]; 0.01 µM in assay [2]; more than 100 µM in assay [3]; 0.65 µM in assay [4]; 0.64 µM in assay [5]; 5.9 µM in assay [6]. Further, the values for the Activity in assay [7] and in assay [8] were 0.1 µM and 0.01 µM, respectively.
In the case of `O=C1C[C@@H](c2ccc(O)cc2)Oc2cc(O)cc(O)c21` [NARINGENIN], the Activity came to 1.7 µM in assay [1]; 2.6 µM in assay [2]; 1.6 µM in assay [3]; 0.7 µM in assay [4]; 0.09 µM in assay [5]; 5.8 µM in assay [6]. Further, the Activity in assay [7] came to 0.2 µM; in assay [8], 0.01 µM.
Turning to `O=C1C[C@@H](c2ccccc2)Oc2cc(O)cc(O)c21` [PINOCEMBRIN], the Activity was more than 100 µM in assay [1]; more than 100 µM in assay [2]; more than 100 µM in assay [3]; more than 100 µM in assay [4]; 7.6 µM in assay [5]; more than 100 µM in assay [6]. The figures for the Activity in assay [7] and in assay [8] were 17 µM and more than 100 µM, respectively.
For `COc1ccc(-c2coc3cc(O)cc(O)c3c2=O)cc1O` [PRATENSEIN], the Activity in assay [1] was more than 100 µM; in assay [2], more than 100 µM; in assay [3], more than 100 µM; in assay [4], 50.4 µM; in assay [5], 6.4 µM; in assay [6] it was more than 100 µM. In addition, the figures for the Activity in assay [7] and in assay [8] were 4.5 µM and more than 100 µM, respectively.
`COc1c(O)cc2occ(-c3ccc(O)cc3)c(=O)c2c1O` [TECTORIGENIN]: the Activity is more than 100 µM in assay [1]; more than 100 µM in assay [2]; 6.9 µM in assay [3]; 2.7 µM in assay [4]; 0.3 µM in assay [5]; 2.2 µM in assay [6]. In addition, the Activity in assay [7] was found to be 0.5 µM; in assay [8], 1.4 µM.
`COc1cc(O)ccc1-c1coc2cc(O)cc(O)c2c1=O` [THERALIN]: the Activity was 0.01 µM in assay [1]; 0.4 µM in assay [2]; more than 100 µM in assay [3]; more than 100 µM in assay [4]; 1.7 µM in assay [5]; more than 100 µM in assay [6]. Further, the results for the Activity in assay [7] and in assay [8] were 0.6 µM and more than 100 µM, respectively.
On to `COc1cc(O)ccc1C/C=C/c1ccc(O)cc1` [XENOGNOSIN], for which the Activity was more than 100 µM in assay [1]; more than 100 µM in assay [2]; more than 100 µM in assay [3]; 4.6 µM in assay [4]; 0.7 µM in assay [5]; 5.7 µM in assay [6]. Further, the Activity was 0.1 µM in assay [7] and 0.01 µM in assay [8].
